Tests used:
Aeromonas hydrophila [1] = test: Activity of Aeromonas hydrophila metallo-betalactamase CphA N233A mutant expressed in Escherichia coli BL21(DE3) by spectrophotometric analysis in presence of < 0.4 uM zinc ions
How it was run: (§1)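 Steady-state kinetics (kcat, Km, kcat/Km) at 30°C in 15 mM cacodylate pH 6.5, no added Zn2+ (free [Zn2+] < 0.4 µM), enzyme as the mono-zinc form (one Zn per molecule). Substrates imipenem, nitrocefin and CENTA. N233A mutant from E. coli BL21 (DE3) pLysS Star, purified to homogeneity, mass checked by ESI-MS. Standard errors below 10%.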

Aeromonas hydrophila [2] = test: Ratio of Kcat to Km for Aeromonas hydrophila metallo-betalactamase CphA N233A mutant expressed in Escherichia coli BL21(DE3) by spectrophotometric analysis in presence of < 0.4 uM zinc ions; how it was run: as §1

Structure (SMILES) | Km (Aeromonas hydrophila [1]) [µM] | kcat (Aeromonas hydrophila [1]) [s⁻¹] | kcat/Km (Aeromonas hydrophila [2]) [M⁻¹ s⁻¹]
C[C@@H](O)[C@H]1C(=O)N2C(C(=O)O)=C(SCCNC=N)C[C@H]12 | > 1000 | > 700 | 700000
O=C(Cc1cccs1)N[C@@H]1C(=O)N2C(C(=O)O)=C(/C=C/c3ccc([N+](=O)[O-])cc3[N+](=O)[O-])CS[C@H]12 | 55 | 0.03 | 520
O=C(Cc1cccs1)N[C@@H]1C(=O)N2C(C(=O)O)=C(CSc3ccc([N+](=O)[O-])c(C(=O)O)c3)CS[C@H]12 | 14 | 0.0035 | 250

— ChEMBL document CHEMBL1649236, “The structure of the dizinc subclass B2 metallo-beta-lactamase CphA reveals that the second inhibitory zinc ion binds in the histidine site” (Antimicrob Agents Chemother, 2009)
